Data as given in ChEMBL document CHEMBL1122754, “Synthesis and evaluation of (17 alpha,20E)-21-[125I]iodo-19-norpregna-1,3,5(10),20-tetraene-3,17 -diol and (17 alpha,20E)-21-[125I]iodo-11 beta-methoxy-19-norpregna-1,3,5(10),20-tetraene-3,17-diol (17 alpha-(iodovinyl)estradiol derivatives) as high specific activity potential radiopharmaceuticals” (J Med Chem, 1984).
“And” between values parts separate entries of the source, which are not always exact repeats. Identical values can stand only once.

Experiments:
Rattus norvegicus [1] = test: In vivo distribution of the drug in uterus was determined at 2 hr following injection of five microcurics of the radiolabeled [125 I] compound in rats; assay type: ADME, organism-based
In short: (§1)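 Immature female Sprague-Dawley rats (20–25 days old) given 3–5 μCi of the ¹²⁵I-radioligand into the femoral vein; killed by cervical dislocation at 1, 2 or 3 h. Uterus blotted free of blood, 10–30-mg samples weighed. Heparinized blood centrifuged, 20-μL plasma samples taken. Gamma counting, dpm by absolute counting method. Expressed as percent dose/gram tissue; uterus/plasma ratio from these values.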

Rattus norvegicus [2] = test: In vivo distribution of the drug in uterus was determined at 3h following injection of five microcurics of the radiolabeled [125 I] compound in rats; assay type: ADME, organism-based; in short: as §1
Rattus norvegicus [3] = test: In vivo distribution of the drug in uterus/plasma was determined at 1 hr following injection of five microcurics of the radiolabeled [125 I] compound in rats; assay type: ADME, organism-based; in short: as §1
Rattus norvegicus [4] = test: In vivo distribution of the drug in uterus/plasma was determined at 2 hr following injection of five microcurics of the radiolabeled [125 I] compound in rats; assay type: ADME, organism-based; in short: as §1
Rattus norvegicus [5] = test: (§2) In vivo distribution of the drug in uterus/plasma was determined at 3h following injection of five microcurics of the radiolabeled [125 I] compound in rats; assay type: ADME, organism-based; conditions: other tissue; in short: as §1
Rattus norvegicus [6] = test: In vivo distribution of the drug in plasma was determined at 1 hr following injection of five microcurics of the radiolabeled [125 I] compound in rats; assay type: ADME, organism-based; in short: as §1
Rattus norvegicus [7] = test: In vivo distribution of the drug in plasma was determined at 2 hr following injection of five microcurics of the radiolabeled [125 I] compound in rats; assay type: ADME, organism-based; in short: as §1
Rattus norvegicus [8] = test: In vivo distribution of the drug in plasma was determined at 3h following injection of five microcurics of the radiolabeled [125 I] compound in rats; assay type: ADME, organism-based; in short: as §1
Rattus norvegicus [9] = test: In vivo distribution of the drug in uterus was determined at 1 hr following injection of five microcurics of the radiolabeled [125 I] compound in rats; assay type: ADME, organism-based; in short: as §1
Rattus norvegicus [10] = species: Rattus norvegicus; test: Specific activity and expressed as Ci/mmol; assay type: functional
Rattus norvegicus [11] = test: as §2; assay type: ADME, organism-based; conditions: other tissue; remark: listed apart in the source
In short: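 Female Sprague-Dawley rats aged 20–25 days received 3–5 µCi of the [125I] radioligand via the femoral vein and were killed by cervical dislocation at 1, 2 and 3 h. Uterus was blotted free of blood, and 10–30 mg samples were weighed. Heparinized blood was centrifuged, and 20 µL plasma samples were taken. Samples were gamma-counted, with dpm found by absolute counting. Values are % dose/g, and the uterus/plasma ratio was derived from them.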

Rattus norvegicus [12] = test: In vivo effect when coinjected with estradiol (50 ug) in immature rat liver (after 1 hr); assay type: functional
Rattus norvegicus [13] = test: In vivo effect when coinjected with estradiol (50 ug) in immature rat muscle (after 1 hr); assay type: functional, Muscle tissue
Rattus norvegicus [14] = test: In vivo effect when coinjected with estradiol (50 ug) in immature rat plasma (after 1 hr); assay type: functional
Rattus norvegicus [15] = test: In vivo effect when coinjected with estradiol (50 ug) in immature rat uterus (after 1 hr); assay type: functional

uterus/plasma ratio (Rattus norvegicus [11])	Structure (SMILES)	Distribution (Rattus norvegicus [1])	Distribution (Rattus norvegicus [2])	uterus/plasma ratio (Rattus norvegicus [3])	uterus/plasma ratio (Rattus norvegicus [4])	uterus/plasma ratio (Rattus norvegicus [5])	Distribution (Rattus norvegicus [6])	Distribution (Rattus norvegicus [7])	Distribution (Rattus norvegicus [8])	Distribution (Rattus norvegicus [9])	Specific activity (Rattus norvegicus [10])	Dose (Rattus norvegicus [12])	Dose (Rattus norvegicus [13])	Dose (Rattus norvegicus [14])	Dose (Rattus norvegicus [15])
–	C[C@]12CC[C@@H]3c4ccc(O)cc4CC[C@H]3[C@@H]1CC[C@@]2(O)/C=C/[125I]	0.96%	1.1%	5.5	5	9.7	1.09%	0.192%	0.113%	5.89%	2200 Ci mM-1 and 2152 Ci mM-1	–	–	–	–
66.3	CO[C@H]1C[C@@]2(C)[C@@H](CC[C@@]2(O)/C=C/[125I])[C@@H]2CCc3cc(O)ccc3[C@H]21	17.2%	15.9%	29	68.3	–	0.28%	0.25%	0.24%	8.18%	–	4.52%	1.29%	0.34%	1.25%
